The text below walks through data of ChEMBL document CHEMBL1125303, “Truncated, branched, and/or cyclic analogues of neuropeptide Y: importance of the pancreatic peptide fold in the design of specific Y2 receptor ligands” (J Med Chem, 1992).

SMILES strings stand for the structures. Positions of bridges follow the written chain, without caps; N, C: chain ends. Non-standard residues stand in square brackets, D forms with d. Residues, ends and D or L forms follow the SMILES beside them. Orn = NCCC[C@H](N)C(=O)O; Dap = NC[C@H](N)C(=O)O

Experiment [1] deals with T1, Neuropeptide Y receptor type 2 (Homo sapiens, UniProt P49146).
T1 sequence (P49146 whole entry): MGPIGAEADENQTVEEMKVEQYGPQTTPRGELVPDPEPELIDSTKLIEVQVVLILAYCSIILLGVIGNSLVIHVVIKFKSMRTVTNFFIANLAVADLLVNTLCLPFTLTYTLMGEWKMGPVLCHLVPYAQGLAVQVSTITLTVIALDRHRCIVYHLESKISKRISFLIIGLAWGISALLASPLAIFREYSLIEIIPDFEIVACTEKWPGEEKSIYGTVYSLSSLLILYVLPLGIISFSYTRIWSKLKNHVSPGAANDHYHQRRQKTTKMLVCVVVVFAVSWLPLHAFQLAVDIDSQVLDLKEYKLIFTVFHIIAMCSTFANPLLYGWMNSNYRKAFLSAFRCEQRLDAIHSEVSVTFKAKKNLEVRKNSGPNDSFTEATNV
Description: Displacement of l25I-PYY from Neuropeptide Y receptor type 2 of human neuroblastoma SK-N-BE cells. Type of experiment: cell-based. An outline of the steps: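 Intact SK-N-BE(2) cells (Y2) were grown in DME:F12 with 10% FCS, then plated at 10⁶ cells/well on poly(Lys-Ala)-coated wells and used after 1 day. Cells were washed cold, lysed and gamma-counted. Triplicates; Kd fitted with LIGAND.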

In experiment [2] the target is T2, Neuropeptide Y receptor type 1 (Homo sapiens, UniProt P25929).
T2 sequence (P25929 whole entry): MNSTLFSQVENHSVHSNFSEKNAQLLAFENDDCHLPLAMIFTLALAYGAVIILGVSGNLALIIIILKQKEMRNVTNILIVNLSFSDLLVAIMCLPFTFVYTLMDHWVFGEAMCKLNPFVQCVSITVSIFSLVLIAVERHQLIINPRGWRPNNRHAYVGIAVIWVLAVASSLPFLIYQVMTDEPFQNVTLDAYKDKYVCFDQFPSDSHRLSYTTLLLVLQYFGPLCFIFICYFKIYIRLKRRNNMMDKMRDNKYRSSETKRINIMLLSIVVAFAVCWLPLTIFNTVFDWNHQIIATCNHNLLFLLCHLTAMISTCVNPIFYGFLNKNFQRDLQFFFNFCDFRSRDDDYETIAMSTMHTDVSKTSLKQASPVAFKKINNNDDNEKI
Put plainly: Displacement of l25I-PYY from Neuropeptide Y receptor type 1 of human neuroblastoma SK-N-MC cells. Type of experiment: cell-based. An outline of the steps: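 Intact SK-N-MC cells (Y1) were grown in MEM with 10% FCS, then plated at 10⁶ cells/well on poly(Lys-Ala)-coated wells and used after 2 days. Cells were washed cold, lysed and gamma-counted. Triplicates; Kd fitted with LIGAND.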

With `CC[C@H](C)[C@H](NC(=O)[C@H](CC(C)C)NC(=O)[C@H](CC(N)=O)NC(=O)[C@@H](NC(=O)[C@H]1CNC(=O)CC[C@H](NC(=O)[C@@H](N)Cc2ccc(O)cc2)C(=O)N[C@@H](CO)C(=O)N[C@@H](CCCCN)C(=O)N2CCC[C@H]2C(=O)N[C@H](C)C(=O)N[C@@H](CC(C)C)C(=O)N[C@@H](CCCNC(=N)N)C(=O)N[C@@H](Cc2cnc[nH]2)C(=O)N1)[C@@H](C)CC)C(=O)N[C@H](C(=O)N[C@@H](CCCNC(=N)N)C(=O)N[C@@H](CCC(N)=O)C(=O)N[C@@H](CCCNC(=N)N)C(=O)N[C@@H](Cc1ccc(O)cc1)C(N)=O)[C@@H](C)O`, the Kd is 3.6 nM in experiment [1] (sk-n-be) and greater than 1000 nM in experiment [2] (sk-n-mc).

As to `CC[C@H](C)[C@H](NC(=O)[C@H](Cc1ccc(O)cc1)NC(=O)[C@@H](C)NC(=O)[C@@H]1CCCN1C(=O)[C@@H](N)Cc1ccc(O)cc1)C(=O)N[C@@H](CC(N)=O)C(=O)N[C@@H](CC(C)C)C(=O)N[C@H](C(=O)N[C@H](C(=O)N[C@@H](CCCN=C(N)N)C(=O)N[C@@H](CCC(N)=O)C(=O)N[C@@H](CCCN=C(N)N)C(=O)N[C@@H](Cc1ccc(O)cc1)C(N)=O)[C@@H](C)O)[C@@H](C)CC`, binding in experiment [1] (sk-n-be) was characterised by a dissociation constant (Kd) of 120 nM.

Turning to `CC[C@H](C)[C@@H]1NC(=O)[C@H](Cc2ccc(O)cc2)NC(=O)[C@@H](C)NC(=O)[C@@H]2CCCN2C(=O)[C@@H](N)CCC(=O)NC[C@H](C(=O)N[C@H](C(=O)N[C@H](C(=O)N[C@@H](CCCNC(=N)N)C(=O)N[C@@H](CCC(N)=O)C(=O)N[C@@H](CCCNC(=N)N)C(=O)N[C@@H](Cc2ccc(O)cc2)C(N)=O)[C@@H](C)O)[C@@H](C)CC)NC(=O)[C@H](CC(N)=O)NC1=O`, the Kd in experiment [1] and in experiment [2] was greater than 1000 nM in each case.

Regarding `CC[C@H](C)[C@@H]1NC(=O)[C@H](Cc2ccc(O)cc2)NC(=O)[C@H](Cc2c[nH]cn2)NC(=O)[C@H](CCCNC(=N)N)NC(=O)[C@H](CC(C)C)NC(=O)[C@@H](C)NC(=O)[C@@H]2CCCN2C(=O)[C@H](CCCCN)NC(=O)[C@H](CO)NC(=O)[C@@H](NC(=O)[C@@H](N)Cc2ccc(O)cc2)CCC(=O)NC[C@H](C(=O)N[C@H](C(=O)N[C@H](C(=O)N[C@@H](CCCNC(=N)N)C(=O)N[C@@H](CCC(N)=O)C(=O)N[C@@H](CCCNC(=N)N)C(=O)N[C@@H](Cc2ccc(O)cc2)C(N)=O)[C@@H](C)O)[C@@H](C)CC)NC(=O)[C@H](CC(N)=O)NC1=O`, in experiment [2] (sk-n-mc), the Kd was greater than 1000 nM.

As to `CC[C@H](C)[C@H](NC(=O)[C@H](Cc1ccc(O)cc1)NC(=O)[C@H](Cc1c[nH]cn1)NC(=O)[C@H](CCCN=C(N)N)NC(=O)[C@H](CC(C)C)NC(=O)[C@H](C)NC(=O)[C@H](CO)NC(=O)[C@H](Cc1ccc(O)cc1)NC(=O)[C@H](Cc1ccc(O)cc1)NC(=O)[C@H](CCCN=C(N)N)NC(=O)[C@H](C)N)C(=O)N[C@@H](CC(N)=O)C(=O)N[C@H]1CCCCNC(=O)CC[C@@H](C(=O)N[C@@H](CCCN=C(N)N)C(=O)N[C@@H](Cc2ccc(O)cc2)C(N)=O)NC(=O)[C@H](CCCN=C(N)N)NC(=O)[C@H]([C@@H](C)O)NC(=O)[C@H]([C@@H](C)CC)NC1=O` (H-ARYYSALRHYINKITRERY-NH2; lactam 13-17), the figures for the Kd in experiment [1] (sk-n-be) and in experiment [2] (sk-n-mc) were 360 nM and greater than 1000 nM, respectively.

As for `CC[C@H](C)[C@H](NC(=O)[C@H](Cc1ccc(O)cc1)NC(=O)[C@H](Cc1c[nH]cn1)NC(=O)[C@H](CCCNC(=N)N)NC(=O)[C@H](CC(C)C)NC(=O)[C@H](C)NC(=O)[C@H](CO)NC(=O)[C@H](Cc1ccc(O)cc1)NC(=O)[C@H](Cc1ccc(O)cc1)NC(=O)[C@H](CCCNC(=N)N)NC(=O)[C@H](C)N)C(=O)N[C@@H](CC(N)=O)C(=O)N[C@@H](CC(C)C)C(=O)N[C@H](C(=O)N[C@H](C(=O)N[C@H]1CCCCNC(=O)CC[C@@H](C(N)=O)NC(=O)[C@H](CCCNC(=N)N)NC(=O)[C@H](CCC(N)=O)NC1=O)[C@@H](C)O)[C@@H](C)CC` (H-ARYYSALRHYINLITKQRE-NH2; lactam 16-19), the equilibrium dissociation constant (Kd) in experiment [2] was greater than 1000 nM.

Consider `CC[C@H](C)[C@H](NC(=O)[C@H](Cc1ccc(O)cc1)NC(=O)[C@H](Cc1cnc[nH]1)NC(=O)[C@H](CCCNC(=N)N)NC(=O)[C@H](CC(C)C)NC(=O)[C@H](C)NC(=O)[C@H](CO)NC(=O)[C@H](Cc1ccc(O)cc1)NC(=O)[C@H](Cc1ccc(O)cc1)NC(=O)[C@H](CCCNC(=N)N)NC(=O)[C@H](C)N)C(=O)N[C@@H](CC(N)=O)C(=O)N[C@H]1CNC(=O)CC[C@@H](C(=O)N[C@@H](CCCNC(=N)N)C(=O)N[C@@H](Cc2ccc(O)cc2)C(N)=O)NC(=O)[C@H](CCCNC(=N)N)NC(=O)[C@H]([C@@H](C)O)NC(=O)[C@H]([C@@H](C)CC)NC1=O` (H-ARYYSALRHYIN[Dap]ITRERY-NH2; lactam 13-17), for which the Kd was 590 nM in experiment [1] (sk-n-be) and greater than 1000 nM in experiment [2] (sk-n-mc).

On to `CC[C@H](C)[C@H](NC(=O)[C@H](Cc1ccc(O)cc1)NC(=O)[C@H](Cc1cnc[nH]1)NC(=O)[C@H](CCCNC(=N)N)NC(=O)[C@H](CC(C)C)NC(=O)[C@H](C)NC(=O)[C@H](CO)NC(=O)[C@H](Cc1ccc(O)cc1)NC(=O)[C@H](Cc1ccc(O)cc1)NC(=O)[C@H](CCCNC(=N)N)NC(=O)[C@H](C)N)C(=O)N[C@@H](CC(N)=O)C(=O)N[C@H]1CCCNC(=O)CC[C@@H](C(=O)N[C@@H](CCCNC(=N)N)C(=O)N[C@@H](Cc2ccc(O)cc2)C(N)=O)NC(=O)[C@H](CCCNC(=N)N)NC(=O)[C@H]([C@@H](C)O)NC(=O)[C@H]([C@@H](C)CC)NC1=O` (H-ARYYSALRHYIN[Orn]ITRERY-NH2; lactam 13-17), for which the Kd is 950 nM in experiment [1] (sk-n-be) and greater than 1000 nM in experiment [2] (sk-n-mc).
